Bounds are passed on as bounds.

The subject of one series is Poliovirus 1. The series can be described thus: Antiviral activity against Poliovirus type 1 Sabin strain infected in african green monkey Vero 76 cells assessed as reduction in plaque number after 2 days by plaque reduction assay. The class given is functional, organism-based. Particulars: Enterovirus C, 48 h. (In general: In a plaque reduction assay, fewer plaques than in the control indicate reduced infectivity or spread.)

Series [1] is described as follows: Cytotoxicity against mock-infected human MT4 cells after 96 hrs by MTT assay. Type of series: cell-based. In outline:
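Exponentially growing MT-4 cells were seeded at 1 × 10^5 cells/mL in RPMI-1640 with 10% FBS and held at 37 °C, 5% CO2 with serial compound dilutions. Viability was read by MTT after 96 h. CC50 from linear regression against untreated controls.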
On the technique in general: Tetrazolium dyes change colour on reduction, which living cells bring about.

For a further series, the system named is Vaccinia virus. The series can be described thus: Antiviral activity against Vaccinia Virus infected in african green monkey Vero 76 cells assessed as reduction in plaque number after 3 days by plaque reduction assay. Type of series: functional, organism-based. Conditions: Orthopoxvirus vaccinia, 72 h.
The test system of series [2] is Respiratory syncytial virus. Kind of series: Antiviral activity against Respiratory syncytial virus infected in african green monkey Vero 76 cells assessed as reduction in plaque number after 5 days by plaque reduction assay. Particulars: human respiratory syncytial virus, 120 h. Type of series: functional, organism-based.
For series [3], the system named is Human immunodeficiency virus 1. Kind of series: Antiviral activity against HIV1 infected in human MT4 cells assessed as inhibition of virus-induced cytopathogenicity after 4 days by MTT assay. Type of series: functional, organism-based. Conditions: Human immunodeficiency virus 1, MT4, 96 h. In short, it runs like this: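 MT-4 cells (1 × 10^4/well in RPMI) were infected acutely with HIV-1 IIIB, 100 CCID50 (m.o.i. 0.01), with serial dilutions from 100 µM, 1:5. After 4 days at 37 °C, protection from virus-induced cytopathogenicity was read by MTT. EC50 came from linear regression against untreated controls.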
In general terms: Damage to the host cells serves as the signal in cytopathic effect assays.

Series [4] can be described thus: Selectivity index, ratio of CC50 for african green monkey Vero 76 cells to EC50 for Coxsackievirus B5. The class given is toxicity, cell-based. Conditions: read-out: Ratio CC50/EC50. In short, it runs like this: (§1)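 Mock-infected Vero-76 cells were tested in parallel on the same 24-well plates as the plaque assays (seeding 4 × 10^5 cells/mL, D-MEM with FBS), with serial compound dilutions at 37 °C, 5% CO2. Viability was read after 48–96 h by crystal violet staining. CC50 by linear regression; selectivity index = Vero-76 CC50/EC50 for CVB-5 or RSV.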

The nature of series [5]: Cytotoxicity against mock-infected MDBK cells after 48 to 96 hrs by MTT assay. Type of series: cell-based, Bos taurus. Conditions: cattle. In short, it runs like this:
(§2)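 Mock-infected MDBK (6 × 10^5 cells/mL; MEM-E, 10% horse serum, 1 mM pyruvate) or BHK (1 × 10^6 cells/mL; MEM-E, 10% FBS) cells were incubated at 37 °C, 5% CO2 with serial dilutions from 100 µM, 1:5. Viability by MTT after 48–96 h. CC50 from linear regression against untreated controls.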

A further series deals with Yellow fever virus. Kind of series: Antiviral activity against Yellow fever virus infected in BHK21 cells assessed as inhibition of virus-induced cytopathogenicity after 3 to 4 days by MTT assay. Type of series: functional, organism-based. Conditions: BHK-21.
Series [6] in a line: Cytotoxicity against mock-infected BHK21 cells after 48 to 96 hrs by MTT assay. Type of series: functional. Conditions: Mesocricetus auratus, BHK-21. In outline:
as §2

The nature of series [7]: Selectivity index, ratio of CC50 for african green monkey Vero 76 cells to EC50 for Respiratory syncytial virus. Type of series: toxicity, cell-based. Particulars: read-out: Ratio CC50/EC50. In short, it runs like this: as §1
Another series relates to Coxsackievirus B5. Kind of series: Antiviral activity against Coxsackievirus B5 infected in african green monkey Vero 76 cells assessed as reduction in plaque number after 3 days by plaque reduction assay. Type of series: functional, organism-based. Conditions: Enterovirus B, 72 h.
In the next series the test system is Human alphaherpesvirus 1. The series can be described thus: Antiviral activity against HSV1 infected in african green monkey Vero 76 cells assessed as reduction in plaque number after 3 days by plaque reduction assay. The class given is functional, organism-based. Particulars: Human alphaherpesvirus 1, Vero, 72 h.
Series [8] can be described thus: Cytotoxicity against mock-infected african green monkey Vero 76 cells after 48 to 96 hrs by MTT assay. Particulars: chlorocebus sabaeus, mock-infected Vero 76 cells. The class given is cell-based.
The test system of series [9] is Vesicular stomatitis virus. Kind of series: Antiviral activity against Vesicular stomatitis virus infected in african green monkey Vero 76 cells assessed as reduction in plaque number after 2 days by plaque reduction assay. The class given is functional, organism-based. Conditions: 48 h.
In series [10] the test system is Bovine viral diarrhea virus 1. Kind of series: Antiviral activity against Bovine viral diarrhea virus infected in MDBK cells assessed as inhibition of virus-induced cytopathogenicity after 3 to 4 days by MTT assay. The class given is functional, organism-based. Conditions: Bovine viral diarrhea virus isolates and strains.
For the next series, the system named is Reovirus sp. Kind of series: Antiviral activity against Reovirus type-1 infected in BHK21 cells assessed as inhibition of virus-induced cytopathogenicity after 3 to 4 days by MTT assay. The class given is functional, organism-based. Particulars: BHK-21.

With `FC(F)(F)c1ccc2c(c1)nc(C(F)(F)F)n2C[C@@H]1CCCN2CCCC[C@H]12`, the EC50 in the series on Poliovirus 1 is above 100 µM; with Vaccinia virus, above 100 µM; in series [2], 22 µM; in [3] it was above 100 µM; with Yellow fever virus, 33 µM; with Coxsackievirus B5 it was 11 µM. In addition, the EC50 (with Human alphaherpesvirus 1; in series [9]; in [10]; in the series with Reovirus sp.) was above 100 µM in each case. Moreover, in [1], the midpoint of cytotoxicity, the CC50 at 96 h, lay at 54 µM. Moreover, the selectivity ratio in series [4] stood at 8.18; in series [7], 4.09. In addition, the CC50 in series [5] was at least 100 µM; in [6] it was 80 µM; in [8], 90 µM.

For `CCCCn1c(Cc2ccc(Cl)c(Cl)c2)nc2cc(C(F)(F)F)ccc21`, the EC50 was above 100 µM in the series with Poliovirus 1; 31 µM in the series with Vaccinia virus; 9 µM in [2]; above 100 µM in [3]; above 100 µM in the series with Yellow fever virus; 12 µM in the series with Coxsackievirus B5. Also, the EC50 (in the series on Human alphaherpesvirus 1; in series [9]; in [10]; in the series on Reovirus sp.) was above 100 µM each time. Also, the CC50 at 96 h in [1] is above 100 µM. The figures for the selectivity ratio in [4] and in [7] were above 8.33 and above 11.1, respectively. The results for the CC50 in series [5], in [6] and in series [8] were 11 µM, 21 µM and above 100 µM, respectively.

On to `Clc1ccc2nc(-c3ccccc3)n([C@H]3CCCN4CCCC[C@H]34)c2c1`, for which the EC50 is above 100 µM in the series with Poliovirus 1; above 100 µM with Vaccinia virus; 45 µM in series [2]; above 100 µM in [3]; above 100 µM with Yellow fever virus; 14 µM in the series with Coxsackievirus B5. Besides, the EC50 with Human alphaherpesvirus 1 is above 100 µM; in series [9] it was above 100 µM; in series [10], 80 µM; in the series with Reovirus sp. it was above 100 µM. Besides, the midpoint of cytotoxicity in [1], the CC50 at 96 h, lay at 56 µM. The selectivity ratio was 6.43 in series [4] and 2 in series [7]. Besides, the CC50 in [5] was 86 µM; in series [6], 48 µM; in series [8], 90 µM.

On to `FC(F)(F)c1ccc2c(c1)nc(Cc1ccc(Br)cc1)n2C[C@@H]1CCCN2CCCC[C@H]12`, for which the EC50 was above 100 µM with Poliovirus 1; above 100 µM in the series with Vaccinia virus; 25 µM in [2]; above 100 µM in series [3]; above 100 µM in the series with Yellow fever virus; above 100 µM with Coxsackievirus B5. Moreover, the EC50 (in the series on Human alphaherpesvirus 1; in series [9]; in series [10]; in the series with Reovirus sp.) was above 100 µM in each case. Besides, the CC50 at 96 h in series [1] stood at 13 µM. Also, the selectivity ratio is above 1 in series [4] and above 4 in series [7]. Also, the values for the CC50 in series [5], in [6] and in series [8] were 40 µM, 20 µM and above 100 µM, respectively.

On to `FC(F)(F)c1ccc2c(c1)nc(Cc1ccc(Cl)cc1)n2C[C@@H]1CCCN2CCCC[C@H]12`, for which the EC50 was above 100 µM with Poliovirus 1; above 100 µM with Vaccinia virus; 15 µM in series [2]; above 100 µM in series [3]; above 100 µM with Yellow fever virus; 13 µM in the series with Coxsackievirus B5. Besides, the EC50 (in the series with Human alphaherpesvirus 1; in [9]; in [10]; in the series with Reovirus sp.) was above 100 µM throughout. In [1], this molecule showed a CC50 at 96 h of 6 µM. Further, the selectivity ratio in series [4] is above 7.69; in series [7], above 6.67. For the same molecule, the CC50 in series [5] was 54 µM; in [6] it was 20 µM; in [8], above 100 µM.

For orientation: EC50 means the concentration needed to bring the measured effect to its halfway point. The CC50 is the concentration that lowers cell viability or growth by half.

(Values after ChEMBL document CHEMBL3351523 (Bioorg Med Chem, 2014).)
